Data as given in PubChem BioAssay AID617 (SRMLSC, 2007).

Tested on: E. coli BW25113 ΔtolC growth inhibition, OD615
Experiment: E. coli ΔtolC antibacterial growth inhibition – strain BW25113 ΔtolC::kan, dose response (AID 617);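 note: growth read after 20 h at 37 °C with compound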
Procedure, shortened: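 Test system: E. coli BW25113 ΔtolC::kan bacteria | Amount: 1:1000 diluted subculture inoculum | Medium: LB plus kanamycin | Timing: 20 h exposure at 37 °C | Signal: Absorbance at 615 nm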

Row | SMILES | IC50
1 | Cc1nc2c(-c3ccccc3)c(C)[nH]n2c(=O)c1Cl | 3.59 µM
2 | O=C(NCC1CCCO1)c1sc(=S)n2c1[nH]c(=O)c1ccc(C(=O)N3CCCCC3)cc12 (stereo not drawn) | 16.4 µM
3 | Cc1c(C(=O)OCCOc2ccccc2)[nH]c2c1C(=O)CCC2 | 3.86 µM
4 | O=S(=O)(Nc1cccc2cccnc12)c1ccc(S(=O)(=O)N2CCCC2)cc1 | 15.3 µM
5 | CCC(C)(C)n1nnnc1CN(Cc1ccc(Cl)cc1)Cc1ccco1 | 12.6 µM
6 | O=C(CCSc1nnc2scc(-c3ccccc3)n12)Nc1nc(-c2ccccc2)ns1 | 16.6 µM
7 | CCOC(=O)Cc1c(C)nc2c(-c3cccc(Br)c3)c[nH]n2c1=O | 0.17 µM
8 | O=C1CCCC2=C1C(c1cccs1)n1nc(SCc3ccccc3)nc1N2 (stereo not drawn) | 15.8 µM
9 | Cc1ccc(C)c(N2CCN(C(=O)c3ccccc3Br)CC2)c1 | 11.2 µM
10 | Cc1ccc(C)c2[nH]c(=O)c(CN(CC3CCCO3)S(=O)(=O)c3ccc4c(c3)OCCO4)cc12 (stereo not drawn) | 38.6 µM
11 | O=c1c2c(nc3n1CCCCC3)-c1ccccc1CC21CCCC1 | 14.1 µM
12 | CC(C)c1ccc(Nc2nc(NCc3ccco3)nc(N3CCOCC3)n2)cc1 | 17.5 µM
13 | Cc1ccc(S(=O)(=O)NCCSc2nnnn2-c2cc(C)ccc2C)cc1 | 13.4 µM
14 | CC(=O)c1c(C)n([O-])c2ccccc2[n+]1=O | 3.89 µM
15 | Cc1nc2c(C(=O)NCCC3=CCCCC3)c[nH]n2c(=O)c1Cl | 8.36 µM
16 | O=C(c1cc2ccccc2o1)N1CCN(c2ccccc2Cl)CC1 | 9.9 µM
17 | Cn1c(NC(=O)c2ccccc2NC(=O)C(C)(C)C)nc2ccccc21 | 9.13 µM
18 | c1ccc(Nc2nc(-c3cccs3)cs2)nc1 | 12.9 µM
19 | CCCc1ccc(OCc2ccc(C(=O)N3CCN(c4ccccn4)CC3)o2)c(OC)c1 | 7.15 µM
20 | COc1ccc(-c2[nH]ncc2-c2cnn(-c3ccccc3)c2)c(O)c1 | 12.5 µM
21 | O=C(COn1nnc2ccc(C(F)(F)F)cc21)Nc1nnc(-c2ccccc2)o1 | 0.64 µM
22 | N#CC1=C(N)NC(SCc2ccccc2)=C(C#N)C12CCCCC2 | 2.12 µM
23 | CSc1nc(N2CCOCC2)c2c3c(sc2n1)CCCC3 | 11.9 µM

Row | SMILES | IC50
24 | COc1ccc(CCN2C(=O)c3[nH]nc(-c4ccccc4O)c3C2c2ccc(C)cc2)cc1OC (stereo not drawn) | 13.8 µM
25 | Cn1cc(SCC(=O)Nc2nc3ccccc3s2)c2ccccc21 | 9.23 µM
26 | CCn1c(C(=O)NCCCc2ccccc2)cc2sccc21 | 8.52 µM
27 | COc1ccc(C2CC(c3ccccc3)n3nc(NC(=O)c4cccs4)nc3N2)cc1 (stereo not drawn) | 8.18 µM
28 | COc1cc(NS(=O)(=O)c2ccc(Br)cc2)c(OC)cc1NC(=O)c1ccco1 | 25.3 µM
29 | CCn1c(Cn2nnc(-c3ccccc3)n2)nnc1SCc1ccc(Cl)c(Cl)c1 | 7.77 µM
30 | CCN1C(=O)CSC1=NC1C2CC3CC(C2)CC1C3 (stereo not drawn) | 33.5 µM
31 | CCOC(=O)N1CCc2c(sc(NC(=O)c3ccc(Cl)s3)c2C(N)=O)C1 | 5.13 µM
32 | O=C(Nc1nnc(-c2ccccc2Cl)o1)c1ccc(S(=O)(=O)N2CCCCCC2)cc1 | 0.16 µM
33 | CCOC(=O)c1cnc(-n2cc(C)cn2)nc1Nc1ccccc1OCC | 16 µM
34 | O=C1CCCc2nc3nc4ccccc4n3cc21 | 17 µM
35 | Cc1ccc(S(=O)(=O)Nc2cccc3ncccc23)s1 | 1.65 µM
36 | O=C(CSc1ncn(-c2ccccc2)n1)Nc1nc2c(s1)CCCC2 | 16.9 µM
37 | CC1CN(c2nc3c(c(=O)n(Cc4ccc(Cl)c(Cl)c4)c(=O)n3C)n2C)CC(C)O1 (stereo not drawn) | 20.4 µM
38 | CCc1cc(C(=O)COc2ccccc2F)c(O)cc1O | 10.8 µM
39 | CCOC(=O)c1c(C)oc2ccc(NS(=O)(=O)c3ccc4c5c(cccc35)C(=O)N4)cc12 | 16.3 µM
40 | Oc1c(CN2CCCCC2)cc(Br)c2cccnc12 | 4.8 µM
41 | CS(=O)c1nc(-c2ccc(Br)cc2)cc(-c2ccccc2)c1C#N (stereo not drawn) | 10.4 µM
42 | O=C(Nc1nc(-c2ccccn2)cs1)C1COc2ccccc2O1 (stereo not drawn) | 0.97 µM
43 | CC(C)COc1ccc(-c2nnc(-c3ccco3)o2)cc1 | 40.6 µM
44 | CCCCOc1ccc(NC2=NC3(CCCCC3)N=C(N)N2)cc1 | 2.64 µM
45 | C=C(C)COc1ccc(-c2[nH]ncc2Oc2cccc(OC)c2)c(O)c1 | 6 µM
46 | CCOC(=O)N1CCN(c2nc3ccccc3nc2C(C#N)S(=O)(=O)c2ccc(C)cc2)CC1 (stereo not drawn) | 7.88 µM

Row | SMILES | IC50
47 | O=C(Nc1ccccc1N1CCCCC1)c1cccc(F)c1 | 15.2 µM
48 | CCCCCCn1c(N2CCN(c3ccccc3)CC2)nc2c1c(=O)n(C)c(=O)n2C | 10.1 µM
49 | CC1CN(S(=O)(=O)c2ccc(C(=O)Nc3nnc(-c4ccc5c(c4)CCCC5)o3)cc2)CC(C)O1 (stereo not drawn) | 0.77 µM
50 | Cc1cccc(-c2noc(CN(C(=O)c3ccc(Br)o3)C(C)C)n2)c1 | 11.8 µM
51 | N#Cc1nc(COc2ccc(Br)cc2)oc1NCCCn1ccnc1 | 23.7 µM
52 | Cc1nn(-c2nc3ccccc3[nH]2)c(N)c1-c1ccccc1 | 59.4 µM
53 | O=C(NC1CCCCC1)c1nc2c(nnn2Cc2ccccc2Cl)c(=O)[nH]1 | 6.11 µM
54 | CC1Cc2ccccc2N1C(=O)Cn1c(=O)oc2cc(S(=O)(=O)NC3CCCC3)ccc21 (stereo not drawn) | 4.39 µM
55 | CCn1cc(C(=O)O)c(=O)c2cc(F)c(N3CCN(C(=O)Nc4ccccc4)CC3)cc21 | < 0.2 µM
56 | O=S(=O)(Nc1ccc2oc(-c3ccccc3)nc2c1)c1ccccc1 | 9.38 µM
57 | C(=C\c1ccccc1)/CN1CCN(c2ncnc3c2oc2ccccc23)CC1 | 10.2 µM
58 | COc1ccc(-c2[nH]ncc2-c2ccc(Cl)cc2)c(O)c1 | 4.52 µM
59 | CCCCCOC(=O)c1ccc(NC(=O)c2ccco2)cc1 | 6.52 µM
60 | CCn1c(=O)c(C(=O)Nn2c(C)nc3ccccc3c2=O)c(O)c2ccccc21 | 3.26 µM
61 | CCOC(=O)c1cc2sccc2n1Cc1ccc(C#N)cc1 | 11.1 µM
62 | O=C(Nc1ccc2nc(-c3cccs3)[nH]c2c1)c1ccco1 | 82.7 µM
63 | CCCCCCn1c2c(c(=N)c3c1CCC3)CCC2 | 10.2 µM
64 | c1ccc(-c2nc(NCc3ccco3)c3ccccc3n2)nc1 | 5.54 µM
65 | CCOC(=O)C1CN(c2cc3c(cc2F)c(=O)c(C(=O)O)cn3CC)OC1C(=O)OCC (stereo not drawn) | 0.81 µM
66 | Cc1cccc(OCCn2c(NC(=O)c3ccco3)nc3ccccc32)c1 | 11 µM
67 | O=C(CN(C(=O)CNC(=O)c1ccco1)c1ccc(Cl)c(Cl)c1)NC1CCCCC1 | 28.1 µM
68 | O=C(Nc1ccc(Cl)c(Cl)c1)OCc1cccnc1 | 13.8 µM
69 | O=C(COc1ccc(Cl)cc1)Nc1nnc(-c2ccc3c(c2)CCCC3)o1 | 0.25 µM

Row | SMILES | IC50
70 | C=C(C)COc1ccc(-c2n[nH]c(C)c2-c2ccccc2OC)c(O)c1 | 13.6 µM
71 | CCOc1ccc2nc(NC(=O)CN3CCC(n4nnc5cc(F)ccc54)CC3)sc2c1 | 15.4 µM
72 | CN(C)S(=O)(=O)N(Cc1ccc(Br)cc1)c1ccccc1 | 12.9 µM
73 | CCCCC(=O)c1c(O)c2ccccc2oc1=O | 7.48 µM
74 | O=c1c2cc3ccccc3n2cnn1Cc1ccccc1F | 17.2 µM
75 | CCCC(=O)c1ccc(N2CCCCCC2)c(F)c1 | 95.6 µM
76 | O=C(Nc1nc2ccccc2s1)C1CCCN1S(=O)(=O)c1ccc(Cl)cc1 (stereo not drawn) | 8.91 µM
77 | CCSc1nnc(NC(=O)CSc2nccn2-c2cccc(C)c2C)s1 | 5.29 µM
78 | CCOc1ccc(N(CC(=O)Nc2ccc(C)c(C)c2)S(=O)(=O)c2c(C)noc2C)cc1 | 15.5 µM
79 | O/N=C(\c1ccc(Cl)cc1)c1cc2ccccc2o1 | 5.7 µM
80 | Cc1ccc(S(=O)(=O)Nc2cccc(-c3cn4ccsc4n3)c2)cc1 | 15.5 µM
81 | CC1CCN(S(=O)(=O)c2cccc(C(=O)NCc3cccs3)c2)CC1 | 33.4 µM
82 | Cc1ccc(SC/C(O)=C(\C#N)c2nc3ccccc3s2)cc1 | 1.03 µM
83 | CC(C)N(Cc1nc(-c2ccc(Cl)cc2)no1)C(=O)CCC1CCCC1 | 15.5 µM
84 | COC(=O)CSc1nc(N2CCCCC2)c2c(c1C#N)CCCC2 | 12.6 µM
85 | O=C(N1CCN(c2ccccc2F)CC1)C12CC3CC(CC(C3)C1)C2 | 18.6 µM
86 | Cc1ccc(-n2c(C)cc(C(=O)COC(=O)c3c(C)noc3C)c2C)cc1 | 5.61 µM
87 | COc1ccccc1-c1noc(CCC(=O)Nc2cccc(C(F)(F)F)c2)n1 | 15.9 µM
88 | CCC1CCCCN1C(=O)c1cc(-c2ccc(Cl)c(Cl)c2)on1 (stereo not drawn) | 10.3 µM
89 | C=CCc1cc(C)ccc1OCC(O)CN1CCN(c2ccccc2)CC1 (stereo not drawn) | 17 µM
90 | COc1ccccc1N1CCN(C(=O)c2cc(-c3cccc(Cl)c3)on2)CC1 | 12.9 µM
91 | Cc1cc(N2CCCCC2)nc(SCc2ccc(C#N)cc2)n1 | 12.1 µM
92 | Cc1cccnc1Nc1nc(-c2ccc(O)cc2O)cs1 | 17.8 µM

Row | SMILES | IC50
93 | Cc1cc(C)n(-c2nc3ccccc3nc2N2CCCCCC2)n1 | 18.4 µM
94 | CCCn1c(SCC(=O)Nc2ccccc2N2CCCCC2)nc2c1c(=O)n(C)c(=O)n2C | 11.7 µM
95 | O=C(O)c1cc(Cl)c2ccccc2c1O | 10.1 µM
96 | O=S1(=O)Nc2c(ccc3cccnc23)-c2ccccc21 | 1.31 µM
97 | CCOCCn1c(CN(Cc2ccccc2)Cc2ccccc2)nc2c1c(=O)n(C)c(=O)n2C | 13.2 µM
98 | Cc1cccc(OCCCCc2c(C)n[nH]c2C)c1C | 1.56 µM
99 | Cc1ccc2oc(=O)n(Cc3ccccc3OC(C)C)c2c1 | 9 µM
100 | Cc1cc(C)nc(-n2nc(C)cc2Nc2ccccc2)n1 | 2.65 µM
101 | CC(C)(C)c1cc(C(F)(F)F)nc(SCCCNC(=O)c2ccco2)n1 | 6.37 µM
102 | Cc1cccc(-c2nc(CS(=O)CC(=O)NCCCSC3CCCCC3)c(C)o2)c1 (stereo not drawn) | 10.1 µM
103 | O=C(c1cc(-c2ccccc2)on1)N1CCN(Cc2ccc3c(c2)OCO3)CC1 | 20.8 µM
104 | O=C(NCc1ccccc1)c1c[nH]c2ccc(S(=O)(=O)Nc3ccc4c(c3)OCCO4)cc2c1=O | 9.4 µM
105 | Cc1ccc(NC(=O)c2nnn(-c3cc(C)cc(C)c3)c2N)cc1 | 21.9 µM
106 | Cc1cccn2c(=O)c3c(nc12)N1CCC(Cc2ccccc2)CC1C1(C3)C(=O)N(C)C(=O)N(C)C1=O (stereo not drawn) | 17.7 µM
107 | CCCOc1ccc2c3c(c(=O)oc2c1OCCC)CCC3 | 14.5 µM
108 | CCn1c(=O)c2cc(C(=O)N3CCN(C(=O)c4ccco4)CC3)sc2c2ccccc21 | 6.29 µM
109 | Cc1cc(N2CCCCC2)n2ncc(-c3ccccc3)c2n1 | 17.3 µM
110 | CC(C)(C)n1nnnc1C(c1cccs1)N(Cc1ccccc1)Cc1cccnc1 (stereo not drawn) | 8.37 µM
111 | Brc1cccc(-c2n[nH]c(-c3ccccc3)n2)c1 | 23.8 µM
112 | CCCCc1cc(O)c(CCCC)c(O)c1 | 10.9 µM
113 | CCC(C(=O)Nc1ccccc1OC)n1c(C(=O)OC)cc2ccsc21 (stereo not drawn) | 10.9 µM
